# Laboratory results: PMC5615838 (Toxicology Reports, 2016)
# Legend:
# hERG = hERG (Homo sapiens, UniProt Q12809); experiment: hERG electrophysiology; assay type: cell-based
# CYP2C9 = CYP2C9 (Homo sapiens, UniProt P11712); experiment: CYP inhibition, LC–MS/MS assay in human liver microsomes; assay type: in vitro ADME; settings: pooled human liver microsomes, probe tolbutamide
# Outline: (§1)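 Follow-up CYP panel in pooled human liver microsomes with CYP-specific probe substrates; CYP-specific metabolites quantified by LC-MS/MS. Test compound at 10 μM. Percent inhibition reported.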
# [1] = tested on: S. typhimurium strains TA98, TA100, TA1535, TA1537 and E. coli strain WP2 uvrA; experiment: bacterial reverse mutation test; assay type: cell-based, Salmonella typhimurium, Escherichia coli; settings: 50–5000 μg/plate, plate incorporation and pre-incubation, ±S9
# bone marrow PCEs = experiment: in vivo micronucleus assay; set-up: species or system mouse; settings: 500, 1000, 2000 mg/kg bw/day (oral), 2 days, male CD-1 mice
# [2] = in vitro metabolism in rat liver microsomes; assay type: in vitro ADME; settings: 50 μM, 120 min
# [3] = dose range-finding developmental toxicity study; assay type: in vivo, rat; settings: 125, 250, 500, 1000 mg/kg bw/day oral gavage, gestation days 6-20
# [4] = tested on: human peripheral blood lymphocytes; experiment: in vitro chromosome aberration test; settings: 200–1300 μg/mL, 3 or 21 hr exposure, ±S9
# [5] = JECFA SPET dietary exposure estimate; set-up: species or system human; settings: 28- and 90-day toxicology studies
# CYP3A4 = CYP3A4 (Homo sapiens, UniProt P08684); experiment: CYP inhibition, LC–MS/MS assay in human liver microsomes; assay type: in vitro ADME; settings: pooled human liver microsomes, probe midazolam
# Chain of CYP3A4 (P08684 whole entry): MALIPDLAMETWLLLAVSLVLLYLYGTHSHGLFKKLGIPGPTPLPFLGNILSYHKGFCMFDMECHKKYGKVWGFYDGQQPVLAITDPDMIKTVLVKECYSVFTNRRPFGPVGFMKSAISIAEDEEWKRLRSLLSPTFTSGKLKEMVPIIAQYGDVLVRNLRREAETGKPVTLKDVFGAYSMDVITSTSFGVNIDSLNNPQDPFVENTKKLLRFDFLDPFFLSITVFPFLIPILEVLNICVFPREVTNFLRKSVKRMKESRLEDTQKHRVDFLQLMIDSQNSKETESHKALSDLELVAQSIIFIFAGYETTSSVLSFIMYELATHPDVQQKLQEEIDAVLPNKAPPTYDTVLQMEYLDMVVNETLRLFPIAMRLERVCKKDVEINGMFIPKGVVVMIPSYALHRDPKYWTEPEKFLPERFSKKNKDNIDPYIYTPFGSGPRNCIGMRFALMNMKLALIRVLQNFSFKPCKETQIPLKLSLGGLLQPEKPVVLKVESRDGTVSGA
# Outline: as §1
# [6] = definitive developmental toxicity study; assay type: in vivo, rat
# [7] = pharmacokinetics and oral bioavailability of S6821; assay type: in vivo, rat
# [8] = 90-day subchronic toxicity study, diet; assay type: in vivo, rat
# Outline: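 Sprague-Dawley Crl:CD(SD) rats, 20/sex/group, received test compound continuously in the diet at 0, 10, 30 or 100 mg/kg bw/day for 90 consecutive days. Body-weight gain and food consumption were monitored. Clinical signs were recorded throughout treatment.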
# [9] = in vitro metabolism in human liver microsomes; assay type: in vitro ADME; settings: 50 μM, 120 min
# [10] = molecular target: human bitter receptor hTAS2R8; settings: antagonist; cited from earlier work
# [11] = 28-day dose-range finding toxicity study, diet; assay type: in vivo, rat; settings: 28 days
# Outline: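 Crl:CD(SD) rats, 5/sex/group, fed test compound in the diet at 10, 30 or 100 mg/kg bw/day for 28 days, with a vehicle-diet control group of 5/sex. Assessed survival, clinical signs, body weight, food consumption, hematology, clinical chemistry, organ weights and gross pathology. Livers examined microscopically in the 0 and 100 mg/kg bw/day groups.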
# CYP2C19 = CYP2C19 (Homo sapiens, UniProt P33261); experiment: CYP inhibition, LC–MS/MS assay in human liver microsomes; assay type: in vitro ADME; settings: pooled human liver microsomes, probe S-mephenytoin
# Chain of CYP2C19 (P33261 whole entry): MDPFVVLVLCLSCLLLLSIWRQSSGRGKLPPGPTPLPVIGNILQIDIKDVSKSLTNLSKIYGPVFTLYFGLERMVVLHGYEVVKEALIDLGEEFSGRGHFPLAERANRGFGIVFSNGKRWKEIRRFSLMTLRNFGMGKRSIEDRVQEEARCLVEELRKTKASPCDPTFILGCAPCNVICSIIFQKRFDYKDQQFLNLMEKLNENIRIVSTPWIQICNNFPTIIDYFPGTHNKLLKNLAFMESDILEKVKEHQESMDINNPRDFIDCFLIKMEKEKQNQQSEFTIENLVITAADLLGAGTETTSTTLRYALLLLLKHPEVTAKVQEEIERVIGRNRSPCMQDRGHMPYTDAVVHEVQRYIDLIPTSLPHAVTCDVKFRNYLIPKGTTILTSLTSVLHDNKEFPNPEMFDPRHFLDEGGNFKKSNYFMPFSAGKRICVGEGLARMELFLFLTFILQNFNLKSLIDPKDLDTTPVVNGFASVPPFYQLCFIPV
# Outline: as §1
# [12] = male, Sprague-Dawley, rat, plasma, iv, 1 mg/kg
# [13] = male, Sprague-Dawley, rat, plasma, po, 10 mg/kg
# [14] = male, Sprague-Dawley, rat, plasma, po, 30 mg/kg
# [15] = male, Sprague-Dawley, rat, plasma, po, 100 mg/kg
# Chain of CYP2C9 (P11712 whole entry): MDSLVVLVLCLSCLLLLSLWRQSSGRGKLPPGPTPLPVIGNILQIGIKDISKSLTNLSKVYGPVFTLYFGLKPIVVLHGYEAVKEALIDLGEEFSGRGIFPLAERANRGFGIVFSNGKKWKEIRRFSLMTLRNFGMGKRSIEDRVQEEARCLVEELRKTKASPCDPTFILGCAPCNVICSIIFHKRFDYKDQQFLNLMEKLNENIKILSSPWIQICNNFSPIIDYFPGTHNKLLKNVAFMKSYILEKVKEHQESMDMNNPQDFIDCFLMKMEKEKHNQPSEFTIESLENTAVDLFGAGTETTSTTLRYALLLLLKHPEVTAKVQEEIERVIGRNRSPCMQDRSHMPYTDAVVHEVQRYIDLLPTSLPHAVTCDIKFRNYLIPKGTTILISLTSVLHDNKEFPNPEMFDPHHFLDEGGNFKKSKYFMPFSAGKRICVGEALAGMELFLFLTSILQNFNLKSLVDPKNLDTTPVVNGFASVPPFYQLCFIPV
# Chain of hERG (Q12809 whole entry): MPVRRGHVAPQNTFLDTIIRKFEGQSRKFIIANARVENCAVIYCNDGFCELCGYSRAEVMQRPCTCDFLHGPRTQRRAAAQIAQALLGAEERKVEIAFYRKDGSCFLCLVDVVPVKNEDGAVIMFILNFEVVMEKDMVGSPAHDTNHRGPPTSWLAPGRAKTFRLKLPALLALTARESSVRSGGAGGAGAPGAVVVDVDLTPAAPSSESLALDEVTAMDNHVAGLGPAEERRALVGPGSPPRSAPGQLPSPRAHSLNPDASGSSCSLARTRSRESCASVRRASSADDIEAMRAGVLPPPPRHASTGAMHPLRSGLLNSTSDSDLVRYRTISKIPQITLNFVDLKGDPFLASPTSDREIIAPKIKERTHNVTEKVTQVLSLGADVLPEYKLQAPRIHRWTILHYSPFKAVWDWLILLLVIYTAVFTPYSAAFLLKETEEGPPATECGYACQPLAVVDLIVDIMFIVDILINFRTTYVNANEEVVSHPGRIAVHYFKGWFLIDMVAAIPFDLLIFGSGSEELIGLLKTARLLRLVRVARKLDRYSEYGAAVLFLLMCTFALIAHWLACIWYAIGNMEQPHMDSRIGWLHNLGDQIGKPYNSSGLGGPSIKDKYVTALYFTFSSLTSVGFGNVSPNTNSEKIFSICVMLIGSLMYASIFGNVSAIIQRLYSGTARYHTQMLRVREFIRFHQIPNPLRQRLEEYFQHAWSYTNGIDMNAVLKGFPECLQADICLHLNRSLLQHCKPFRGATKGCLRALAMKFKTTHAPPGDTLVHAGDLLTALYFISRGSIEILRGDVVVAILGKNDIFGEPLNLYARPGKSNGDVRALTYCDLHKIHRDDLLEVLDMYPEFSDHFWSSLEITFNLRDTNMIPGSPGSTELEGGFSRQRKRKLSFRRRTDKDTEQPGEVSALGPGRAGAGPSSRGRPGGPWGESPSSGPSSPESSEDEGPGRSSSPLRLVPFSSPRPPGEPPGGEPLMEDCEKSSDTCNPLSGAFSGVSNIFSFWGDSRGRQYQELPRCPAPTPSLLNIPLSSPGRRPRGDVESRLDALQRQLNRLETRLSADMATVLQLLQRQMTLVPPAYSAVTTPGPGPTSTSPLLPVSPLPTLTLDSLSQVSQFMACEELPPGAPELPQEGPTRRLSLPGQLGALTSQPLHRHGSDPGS
smiles,measurement,setting,value
"Cc1noc(C)c1Cn1cc(N2C(=O)CN(Cc3cccc(O)c3)C2=O)cn1 [S6821, 3-(1-((3,5-dimethylisoxazol-4-yl)methyl)-1H-pyrazol-4-yl)-1-(3-hydroxybenzyl)imidazolidine-2,4-dione]",inhibition at 10 µM,hERG,< 10%
same,inhibition at 10 µM,CYP2C9,-3%
same,"Reverse mutation (in vitro), Result",[1],Negative
same,"Micronucleus formation (in vivo), Result",bone marrow PCEs,Negative
same,"parent S6821 remaining, peak area % of time 0",[2],56%
same,Findings,[3],No maternal toxicity or effect on intrauterine growth up to 1000 mg/kg bw/day
same,"Chromosome aberration (in vitro), Result",[4],Negative
same,NOAEL of 100 mg/kg bw/day as multiple of estimated dietary exposure,[5],1500 times
same,inhibition at 10 µM,CYP3A4,4%
same,"Malformations, fetuses (litters)","[6]; 125 mg/kg bw/day, of 347(25) evaluated",3(2)
same,"Malformations, fetuses (litters)","[6]; 500 mg/kg bw/day, of 364(25) evaluated",2(2)
same,"Malformations, fetuses (litters)","[6]; 1000 mg/kg bw/day, of 327(22) evaluated",4(3)
same,Corpora Lutea,"[6]; Mean, 125 mg/kg bw/day",15.4
same,Dead Fetuses,"[6]; Mean, 125 mg/kg bw/day",0.0
same,Fetal Wt.,"[6]; Mean, 125 mg/kg bw/day",5.7 g
same,"Fetuses, Sex F","[6]; Mean, 125 mg/kg bw/day",6.8
same,"Fetuses, Sex M","[6]; Mean, 125 mg/kg bw/day",7.1
same,Implant. Sites,"[6]; Mean, 125 mg/kg bw/day",14.6
same,Post- Implant. Loss,"[6]; Mean, 125 mg/kg bw/day",0.7
same,Pre- Implant. Loss,"[6]; Mean, 125 mg/kg bw/day",0.8
same,Resorptions Early,"[6]; Mean, 125 mg/kg bw/day",0.7
same,Resorptions Late,"[6]; Mean, 125 mg/kg bw/day",0.0
same,Corpora Lutea,"[6]; Mean, 500 mg/kg bw/day",16.6
same,Dead Fetuses,"[6]; Mean, 500 mg/kg bw/day",0.0
same,Fetal Wt.,"[6]; Mean, 500 mg/kg bw/day",5.6 g
same,"Fetuses, Sex F","[6]; Mean, 500 mg/kg bw/day",7.4
same,"Fetuses, Sex M","[6]; Mean, 500 mg/kg bw/day",7.2
same,Implant. Sites,"[6]; Mean, 500 mg/kg bw/day",15.4
same,Post- Implant. Loss,"[6]; Mean, 500 mg/kg bw/day",0.8
same,Pre- Implant. Loss,"[6]; Mean, 500 mg/kg bw/day",1.2
same,Resorptions Early,"[6]; Mean, 500 mg/kg bw/day",0.8
same,Resorptions Late,"[6]; Mean, 500 mg/kg bw/day",0.0
same,Corpora Lutea,"[6]; Mean, 1000 mg/kg bw/day",16.9
same,Dead Fetuses,"[6]; Mean, 1000 mg/kg bw/day",0.0
same,Fetal Wt.,"[6]; Mean, 1000 mg/kg bw/day",5.6 g
same,"Fetuses, Sex F","[6]; Mean, 1000 mg/kg bw/day",7.4
same,"Fetuses, Sex M","[6]; Mean, 1000 mg/kg bw/day",7.5
same,Implant. Sites,"[6]; Mean, 1000 mg/kg bw/day",15.8
same,Post- Implant. Loss,"[6]; Mean, 1000 mg/kg bw/day",0.9
same,Pre- Implant. Loss,"[6]; Mean, 1000 mg/kg bw/day",1.1
same,Resorptions Early,"[6]; Mean, 1000 mg/kg bw/day",0.9
same,Resorptions Late,"[6]; Mean, 1000 mg/kg bw/day",0.0
same,Dead Fetuses,"[6]; Total, 125 mg/kg bw/day",0
same,"Fetuses, Sex F","[6]; Total, 125 mg/kg bw/day",170
same,"Fetuses, Sex M","[6]; Total, 125 mg/kg bw/day",177
same,Implant. Sites,"[6]; Total, 125 mg/kg bw/day",364
same,Post- Implant. Loss,"[6]; Total, 125 mg/kg bw/day",17
same,Pre- Implant. Loss,"[6]; Total, 125 mg/kg bw/day",20
same,Resorptions Early,"[6]; Total, 125 mg/kg bw/day",17
same,Resorptions Late,"[6]; Total, 125 mg/kg bw/day",0
same,Corpora Lutea,"[6]; Total, 500 mg/kg bw/day",415
same,Dead Fetuses,"[6]; Total, 500 mg/kg bw/day",0
same,"Fetuses, Sex F","[6]; Total, 500 mg/kg bw/day",185
same,"Fetuses, Sex M","[6]; Total, 500 mg/kg bw/day",179
same,Implant. Sites,"[6]; Total, 500 mg/kg bw/day",384
same,Post- Implant. Loss,"[6]; Total, 500 mg/kg bw/day",20
same,Pre- Implant. Loss,"[6]; Total, 500 mg/kg bw/day",31
same,Resorptions Early,"[6]; Total, 500 mg/kg bw/day",19
same,Resorptions Late,"[6]; Total, 500 mg/kg bw/day",1
same,Corpora Lutea,"[6]; Total, 1000 mg/kg bw/day",372
same,Dead Fetuses,"[6]; Total, 1000 mg/kg bw/day",0
same,"Fetuses, Sex F","[6]; Total, 1000 mg/kg bw/day",162
same,"Fetuses, Sex M","[6]; Total, 1000 mg/kg bw/day",165
same,Implant. Sites,"[6]; Total, 1000 mg/kg bw/day",347
same,Post- Implant. Loss,"[6]; Total, 1000 mg/kg bw/day",20
same,Pre- Implant. Loss,"[6]; Total, 1000 mg/kg bw/day",25
same,Resorptions Early,"[6]; Total, 1000 mg/kg bw/day",20
same,Resorptions Late,"[6]; Total, 1000 mg/kg bw/day",0
same,NOAEL for both maternal toxicity and embryo/fetal development,"[6]; oral gavage, gestation days 6-20",NOAEL for both maternal toxicity and embryo/fetal development = 1000 mg/kg bw/day
same,AUC0-last/dose,[7]; iv 1.0 mg/kg bw S6821,161 ng·h/mL/mg/kg
same,"Vss, times the total body water volume in the rat","[7]; iv, body water 668 mL/kg",0.84 times
same,CL as % of hepatic blood flow in the rat,"[7]; iv, hepatic blood flow 55.2 mL/min/kg",190%
same,AUC(0-t),[7]; [12],161 ng·h/mL
same,Cmax,[7]; [12],619 ng/mL
same,Tmax,[7]; [12],4.8 min
same,Vd,[7]; [12],0.563 L/kg
same,clearance,[7]; [12],105 mL/min/kg
same,half-life,[7]; [12],6 min
same,AUC(0-t),[7]; [13],28 ng·h/mL
same,Cmax,[7]; [13],12.3 ng/mL
same,Tmax,[7]; [13],30 min
same,bioavailability,[7]; [13],1.74%
same,half-life,[7]; [13],120 min
same,AUC(0-t),[7]; [14],201 ng·h/mL
same,Cmax,[7]; [14],38.5 ng/mL
same,Tmax,[7]; [14],30 min
same,bioavailability,[7]; [14],4.16%
same,half-life,[7]; [14],426 min
same,AUC(0-t),[7]; [15],410 ng·h/mL
same,Cmax,[7]; [15],68.1 ng/mL
same,Tmax,[7]; [15],30 min
same,bioavailability,[7]; [15],2.55%
same,half-life,[7]; [15],258 min
same,AUC0-last/dose,[7]; oral gavage 10 mg/kg bw S6821,2.80 ng·h/mL/mg/kg
same,AUC0-last/dose,[7]; oral gavage 30 mg/kg bw S6821,6.70 ng·h/mL/mg/kg
same,AUC0-last/dose,[7]; oral gavage 100 mg/kg bw S6821,4.10 ng·h/mL/mg/kg
same,NOAEL,"[8]; 10, 30, 100 mg/kg bw/day food ad-mix, 90 days, both sexes",100 mg/kg bw/day
same,NOEL,"[8]; 90 days, females",100 mg/kg bw/day
same,NOEL,"[8]; 90 days, males",30 mg/kg bw/day
same,Motor activity scores,"[8]; males, 100 mg/kg bw/day, week 12, second half of 1-hour recording",slightly higher than those of controls
same,Findings,"[8]; up to 100 mg/kg bw/day, 90 days",No test-article related findings
same,"parent S6821 remaining, peak area % of time 0",[9],75%
same,IC50,[10],35 nM
same,MTD,"[11]; 10, 30, 100 mg/kg bw/day food ad-mix, male & female",> 100 mg/kg bw/day
same,Findings,[11]; up to 100 mg/kg bw/day,No test-article related findings
same,inhibition at 10 µM,CYP2C19,8%
